Laboratory results reported in ChEMBL document CHEMBL4145630, “Development of Highly Potent and Selective Steroidal Inhibitors and Degraders of CDK8” (ACS Med Chem Lett, 2018).
Active and inactive are the calls of the source. No cut-off for these calls is given here.

Columns and labels:
[1] = biological target: T1, Cyclin-dependent kinase 8 (Homo sapiens, UniProt P49336); test: Inhibition of CDK8 (unknown origin)
[2] = biological target: T2, Protein cereblon/Cyclin-dependent kinase 8 (Homo sapiens) (UniProt P49336+Q96SW2); test: Induction of CRBN-mediated CDK8 degradation in human Jurkat cells at 1 uM measured after 6 hrs in presence of neddylation inhibitor MLN4924 by immunoblot analysis; assay type: cell-based
T2 sequence (P49336 whole entry, looked up): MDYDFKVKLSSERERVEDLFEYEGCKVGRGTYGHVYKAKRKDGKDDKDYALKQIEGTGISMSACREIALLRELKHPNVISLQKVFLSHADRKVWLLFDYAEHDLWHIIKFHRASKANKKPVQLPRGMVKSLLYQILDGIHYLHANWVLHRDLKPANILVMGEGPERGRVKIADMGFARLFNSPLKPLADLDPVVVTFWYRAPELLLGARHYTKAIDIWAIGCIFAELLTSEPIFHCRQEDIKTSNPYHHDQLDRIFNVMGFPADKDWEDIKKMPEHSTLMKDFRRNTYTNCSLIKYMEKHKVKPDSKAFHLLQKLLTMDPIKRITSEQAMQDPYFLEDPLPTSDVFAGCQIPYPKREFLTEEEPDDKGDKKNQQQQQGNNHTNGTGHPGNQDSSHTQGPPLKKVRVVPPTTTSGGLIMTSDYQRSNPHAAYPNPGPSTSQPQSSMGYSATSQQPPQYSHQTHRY
T2 sequence (Q96SW2 whole entry, looked up): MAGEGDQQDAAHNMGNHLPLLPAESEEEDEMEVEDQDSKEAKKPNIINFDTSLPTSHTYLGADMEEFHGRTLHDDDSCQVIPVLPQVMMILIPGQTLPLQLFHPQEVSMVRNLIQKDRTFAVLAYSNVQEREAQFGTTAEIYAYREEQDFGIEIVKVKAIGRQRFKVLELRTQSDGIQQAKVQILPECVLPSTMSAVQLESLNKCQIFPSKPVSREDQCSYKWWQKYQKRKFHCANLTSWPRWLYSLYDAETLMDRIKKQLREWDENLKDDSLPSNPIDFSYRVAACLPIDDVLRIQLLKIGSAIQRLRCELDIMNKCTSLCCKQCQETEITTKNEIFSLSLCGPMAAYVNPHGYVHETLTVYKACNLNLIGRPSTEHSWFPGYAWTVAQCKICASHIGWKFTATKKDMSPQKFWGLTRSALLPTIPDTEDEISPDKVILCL
In short: (§1)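 Rescue design: Jurkat cells pretreated with bortezomib (10 μM), MLN4924, lenalidomide in excess, or an excess of a CDK8-binding analogue unable to bind CRBN, then exposed to the degrader; CDK8 levels assessed by immunoblot.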

[3] = biological target: T2, Protein cereblon/Cyclin-dependent kinase 8 (Homo sapiens); test: Induction of CRBN-mediated CDK8 degradation in wild-type human Jurkat cells at 1 to 10 uM measured after 24 hrs by immunoblot analysis; assay type: cell-based
In short: (§2)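 Jurkat cells incubated with increasing concentrations (up to 20 μM in the widest series) for 24 h; lysate CDK8 levels read by immunoblot.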

[4] = biological target: T1, Cyclin-dependent kinase 8; test: Induction of CDK8 degradation in human MOLT4 cells harboring CRBN deletion mutant at 0.1 to 5 uM measured after 24 hrs by immunoblot analysis; assay type: cell-based
In short: (§3)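 Wild-type Molt4 cells and Molt4 cells with CRISPR/Cas9 deletion of CRBN were treated with increasing concentrations for 24 h; CDK8 in lysates detected by immunoblot.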

[5] = biological target: T2, Protein cereblon/Cyclin-dependent kinase 8 (Homo sapiens); test: Induction of CRBN-mediated CDK8 degradation in human Jurkat cells at 1 uM measured after 6 to 24 hrs by immunoblot analysis; assay type: cell-based
In short: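 Jurkat cells given 0.1 or 1 μM; lysates collected at 6 and 24 h and probed for CDK8 by immunoblot.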

[6] = biological target: Cyclin-dependent kinase 19 (Homo sapiens, UniProt Q9BWU1); test: Induction of CDK19 degradation in human Jurkat cells up to 20 uM measured after 24 hrs by immunoblot analysis
Sequence of Cyclin-dependent kinase 19 (Q9BWU1 whole entry): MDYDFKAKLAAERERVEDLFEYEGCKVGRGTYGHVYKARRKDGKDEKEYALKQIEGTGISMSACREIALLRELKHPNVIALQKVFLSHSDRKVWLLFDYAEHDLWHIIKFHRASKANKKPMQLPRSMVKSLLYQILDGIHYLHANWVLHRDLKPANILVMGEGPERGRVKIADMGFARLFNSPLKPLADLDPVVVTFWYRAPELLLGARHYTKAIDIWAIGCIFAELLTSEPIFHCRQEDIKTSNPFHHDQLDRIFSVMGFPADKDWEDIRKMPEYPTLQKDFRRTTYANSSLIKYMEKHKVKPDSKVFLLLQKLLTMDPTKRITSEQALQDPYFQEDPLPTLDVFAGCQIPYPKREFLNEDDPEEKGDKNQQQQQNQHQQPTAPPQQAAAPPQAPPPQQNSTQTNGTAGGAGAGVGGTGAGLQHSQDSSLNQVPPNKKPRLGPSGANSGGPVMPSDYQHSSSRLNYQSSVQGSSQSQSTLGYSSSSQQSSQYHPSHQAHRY

[7] = biological target: T2, Protein cereblon/Cyclin-dependent kinase 8 (Homo sapiens); test: Induction of CRBN-mediated CDK8 degradation in wild-type human Jurkat cells at 20 uM measured after 24 hrs by immunoblot analysis; assay type: cell-based; in short: as §2
[8] = biological target: T2, Protein cereblon/Cyclin-dependent kinase 8 (Homo sapiens); test: Induction of CRBN-mediated CDK8 degradation in human Jurkat cells at 1 uM measured after 6 hrs in presence of lenalidomide by immunoblot analysis; assay type: cell-based; in short: as §1
Jurkat = test: Effect on CDK8 mRNA levels in human Jurkat cells at 1 uM after 24 hrs by qPCR analysis; assay type: functional, cell-based
In short: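 Jurkat cells exposed to 1 μM or vehicle for 24 h; Cdk8 mRNA quantified by qPCR with two separate Cdk8 primer sets, normalized to Actin.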

[9] = biological target: T2, Protein cereblon/Cyclin-dependent kinase 8 (Homo sapiens); test: Induction of CRBN-mediated CDK8 degradation in wild-type human MOLT4 cells at 5 uM measured after 24 hrs by immunoblot analysis; in short: as §3
[10] = biological target: T2, Protein cereblon/Cyclin-dependent kinase 8 (Homo sapiens); test: Induction of CRBN-mediated CDK8 degradation in human Jurkat cells at 1 uM measured after 6 hrs in presence of N-((3S,17S)-17-(isoquinolin-7-yl)-10,13-dimethylhexadecahydro-1H-cyclopenta[a]phenanthren-3-yl)-Nmethyl-1-((2-(1-methyl-2,6-dioxopiperidin-3-yl)-1,3-dioxoisoindolin-4-yl)amino)-3,6,9,12-tetraoxapentadecan-15-amide by immunoblot analysis; assay type: cell-based; in short: as §1
[11] = biological target: T2, Protein cereblon/Cyclin-dependent kinase 8 (Homo sapiens); test: Induction of CRBN-mediated CDK8 degradation in human Jurkat cells at 1 uM measured after 6 hrs in presence of proteasome inhibitor bortezomib by immunoblot analysis; assay type: cell-based; in short: as §1
[12] = biological target: Protein cereblon/Cyclin-dependent kinase 19 (Homo sapiens) (UniProt Q9BWU1+Q96SW2); test: Induction of CRBN-mediated CDK19 degradation in wild-type human Jurkat cells up to 20 uM measured after 24 hrs by immunoblot analysis; assay type: cell-based
Sequence of Protein cereblon/Cyclin-dependent kinase 19 (Homo sapiens) (Q96SW2 whole entry, looked up): as the sequence (Q96SW2 whole entry, looked up) above
Sequence of Protein cereblon/Cyclin-dependent kinase 19 (Homo sapiens) (Q9BWU1 whole entry, looked up): as the sequence (Q9BWU1 whole entry) above
In short: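 Jurkat cells treated for 24 h; CDK19 protein in cell lysates assessed by immunoblot.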

[13] = biological target: T2, Protein cereblon/Cyclin-dependent kinase 8 (Homo sapiens); test: Induction of CRBN-mediated CDK8 degradation in human Jurkat cells up to 10 uM measured after 24 hrs by immunoblot analysis; assay type: cell-based; in short: as §2
[14] = biological target: T1, Cyclin-dependent kinase 8; test: Inhibition of CDK8 in human HepG2 cells assessed as reduction in IFNgamma-induced STAT1 phosphorylation at S727 measured after 18 hrs by Western blot analysis; assay type: cell-based
[15] = biological target: T2, Protein cereblon/Cyclin-dependent kinase 8 (Homo sapiens); test: Induction of CRBN-mediated CDK8 degradation in human Jurkat cells at 0.1 to 10 uM measured after 24 hrs by immunoblot analysis; assay type: cell-based; in short: as §2
[16] = biological target: T2, Protein cereblon/Cyclin-dependent kinase 8 (Homo sapiens); test: Induction of CRBN-mediated CDK8 degradation in human Jurkat cells at 0.1 to 1 uM measured after 6 to 24 hrs by immunoblot analysis; assay type: cell-based
In short: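 Jurkat cells were treated with compound at 0.1 or 1 μM. Lysates were collected at 6 and 24 h, and CDK8 protein levels were assessed by immunoblot.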

T1 sequence (P49336 whole entry): as the sequence (P49336 whole entry, looked up) above

Row | SMILES | IC50 [1] [nM] | further results
1 | C[C@]12CC[C@H](O)CC1=CC[C@@H]1[C@@H]2CC[C@]2(C)C(c3ccc4[nH]ncc4c3)=CC[C@@H]12 | > 10000 | –
2 | C[C@]12CC[C@H](N3CCOCC3)C[C@@H]1CC[C@@H]1[C@@H]2CC[C@]2(C)[C@@H](c3ccc4ccncc4c3)CC[C@@H]12 | 120 | –
3 | C[C@]12CC[C@H](O)CC1=CC[C@@H]1[C@@H]2CC[C@]2(C)C(c3ccc4nc(N)ncc4c3)=CC[C@@H]12 | 2300 | –
4 | C[C@]12CC[C@H](O)CC1=CC[C@@H]1[C@@H]2CC[C@]2(C)C(c3ccc4cnncc4c3)=CC[C@@H]12 | > 10000 | –
5 | C[C@]12CC[C@H]3[C@@H](CC=C4C[C@@H](O)CC[C@@]43C)[C@@H]1CC[C@@H]2c1ccc2ccncc2c1 | 48 | –
6 | CN(C(=O)CCOCCOCCOCCOCCNc1cccc2c1C(=O)N(C1CCC(=O)NC1=O)C2=O)[C@H]1CC[C@@]2(C)[C@@H](CC[C@@H]3[C@@H]2CC[C@]2(C)[C@@H](c4ccc5ccncc5c4)CC[C@@H]32)C1 (stereo partly specified) | 159 | Activity [2]: inactive; Activity [3]: Active; Activity [4]: inactive; Activity [5]: Active; Activity [6]: inactive; Activity [7]: inactive; Activity [8]: inactive; Activity (Jurkat): inactive; Activity [9]: Active; Activity [10]: inactive; Activity [11]: inactive; Activity [12]: inactive
7 | CN[C@H]1CC[C@@]2(C)[C@@H](CC[C@@H]3[C@@H]2CC[C@]2(C)[C@@H](c4ccc5ccncc5c4)CC[C@@H]32)C1 | 1320 | –
8 | C[C@]12CC[C@H](O)CC1=CC[C@@H]1[C@@H]2CC[C@]2(C)C(c3ccc4c(N)n[nH]c4c3)=CC[C@@H]12 | 1520 | –
9 | C[C@]12CC[C@H](O)CC1=CC[C@@H]1[C@@H]2CC[C@]2(C)C(c3ccc4cn[nH]c4c3)=CC[C@@H]12 | > 10000 | –
10 | C[C@]12CC[C@H]3[C@@H](CC=C4C[C@@H](O)CC[C@@]43C)[C@@H]1CC[C@@H]2c1ccc2c(N)n[nH]c2c1 | 682 | –
11 | CN(C)[C@@H]1CC[C@@]2(C)[C@@H](CC[C@@H]3[C@@H]2CC[C@]2(C)[C@@H](c4ccc5ccncc5c4)CC[C@@H]32)C1 | 64 | –
12 | CN1C(=O)CCC(N2C(=O)c3cccc(NCCOCCOCCOCCOCCC(=O)N(C)[C@H]4CC[C@@]5(C)[C@@H](CC[C@@H]6[C@@H]5CC[C@]5(C)[C@@H](c7ccc8ccncc8c7)CC[C@@H]65)C4)c3C2=O)C1=O (stereo partly specified) | 443 | Activity [13]: inactive
13 | C[C@]12CC[C@H]3[C@@H](CC=C4C[C@@H](O)CC[C@@]43C)[C@@H]1CC[C@@H]2c1ccc2[nH]ncc2c1 | > 10000 | –
14 | C[C@]12CC[C@H]3[C@@H](CC=C4C[C@@H](O)CC[C@@]43C)[C@@H]1CC[C@@H]2c1ccc2cn[nH]c2c1 | > 10000 | –
15 | C[C@]12CC[C@H]3[C@@H](CC=C4C[C@@H](O)CC[C@@]43C)[C@@H]1CC[C@@H]2c1ccc2cnncc2c1 | > 10000 | –
16 | C[C@]12CC[C@H]3[C@@H](CC=C4C[C@@H](O)CC[C@@]43C)[C@@H]1CC[C@@H]2c1ccc2cnccc2c1 | 6000 | –
17 | C[C@]12CC[C@H](O)C[C@@H]1CC[C@@H]1[C@@H]2CC[C@]2(C)[C@@H](c3ccc4ccncc4c3)CC[C@@H]12 | 208 | –
18 | CN(C)[C@H]1C[C@@]23CC[C@@]4(O2)C(=CC[C@]2(C)C(c5ccc6ccncc6c5)=CCC24)C=C3[C@@H](O)[C@@H]1O (stereo partly specified) | – | inhibition [14]: Dose-dependent effect
19 | CN(C(=O)CCOCCOCCNc1cccc2c1C(=O)N(C1CCC(=O)NC1=O)C2=O)[C@H]1CC[C@@]2(C)[C@@H](CC[C@@H]3[C@@H]2CC[C@]2(C)[C@@H](c4ccc5ccncc5c4)CC[C@@H]32)C1 (stereo partly specified) | 192 | Activity [15]: inactive
20 | C[C@]12CC[C@H]3[C@@H](CC=C4C[C@@H](O)CC[C@@]43C)[C@@H]1CC[C@@H]2c1ccc2nc(N)ncc2c1 | 108 | –
21 | C[C@]12CC[C@H](O)C[C@@H]1CC[C@@H]1[C@@H]2CC[C@]2(C)C(c3ccc4ccncc4c3)=CC[C@@H]12 | 1010 | –
22 | CN(C)[C@H]1CC[C@@]2(C)[C@@H](CC[C@@H]3[C@@H]2CC[C@]2(C)[C@@H](c4ccc5ccncc5c4)CC[C@@H]32)C1 | 24 | –
23 | CN(CCCCCOCCOCCNc1cccc2c1C(=O)N(C1CCC(=O)NC1=O)C2=O)[C@H]1CC[C@@]2(C)[C@@H](CC[C@@H]3[C@@H]2CC[C@]2(C)[C@@H](c4ccc5ccncc5c4)CC[C@@H]32)C1 (stereo partly specified) | – | Activity [16]: inactive
24 | CC(=O)N(C)[C@H]1CC[C@@]2(C)[C@@H](CC[C@@H]3[C@@H]2CC[C@]2(C)[C@@H](c4ccc5ccncc5c4)CC[C@@H]32)C1 | 34 | –
25 | C[C@]12CC[C@H](O)CC1=CC[C@@H]1[C@@H]2CC[C@]2(C)C(c3ccc4ccncc4c3)=CC[C@@H]12 | 164 | –
26 | C[C@]12CC[C@H](O)CC1=CC[C@@H]1[C@@H]2CC[C@]2(C)C(c3ccc4cnccc4c3)=CC[C@@H]12 | 8240 | –
27 | C[C@]12CC[C@H](n3ccnn3)C[C@@H]1CC[C@@H]1[C@@H]2CC[C@]2(C)[C@@H](c3ccc4ccncc4c3)CC[C@@H]12 | 24 | –
